Test results from ChEMBL document CHEMBL1143109, “Discovery of novel orally active ureido NPY Y5 receptor antagonists” (Bioorg Med Chem Lett, 2008).
Activity calls are given as the source filed them. No cut-off for these calls is given here.

What was measured:
[1] = biological target: T1, Neuropeptide Y receptor type 5 (Rattus norvegicus) (UniProt Q63634); assay: Antagonist activity at rat NPY Y5 receptor expressed in HEK293 cells assessed as inhibition of forskolin-stimulated cAMP production; type: functional, cell-based
T1 sequence (whole entry): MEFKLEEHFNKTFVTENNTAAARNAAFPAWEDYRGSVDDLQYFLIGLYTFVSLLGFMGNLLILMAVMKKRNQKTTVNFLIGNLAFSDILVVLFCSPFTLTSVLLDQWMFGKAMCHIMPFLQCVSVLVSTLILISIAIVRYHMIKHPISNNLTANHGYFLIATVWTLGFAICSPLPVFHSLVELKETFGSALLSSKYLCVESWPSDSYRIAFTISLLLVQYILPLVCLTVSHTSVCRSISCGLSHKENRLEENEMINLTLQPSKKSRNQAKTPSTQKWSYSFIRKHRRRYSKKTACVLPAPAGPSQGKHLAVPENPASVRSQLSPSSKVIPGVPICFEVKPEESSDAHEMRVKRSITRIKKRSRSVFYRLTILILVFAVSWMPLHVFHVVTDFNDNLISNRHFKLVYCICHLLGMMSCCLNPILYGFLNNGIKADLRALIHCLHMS
Method in brief: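 HEK293 cells expressing rat NPY Y5 receptor. Functional antagonism measured as the ability to overcome NPY inhibition of forskolin-stimulated cAMP production; reported as Kb.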

[2] = Drug level in plasma of Sprague-Dawley DIO rat at 10 mg/kg/day, po after 28 days; type: ADME, organism-based; parameters: route oral
Method in brief: (§1)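 DIO rats weighing 700–800 g at start, n = 12/group, food and water ad libitum. Compound admixed into low fat diet for 28 days; delivered doses (1, 3 or 10 mg/kg/day) calculated from food consumption. Body composition by DEXA scanning, expressed as percent change from day 0 baseline; average plasma levels taken at the 10 mg/kg/day dose.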

[3] = Bioavailability in Beagle dog; type: ADME, organism-based, Canis lupus familiaris; settings: in vivo
[4] = biological target: 5-hydroxytryptamine receptor 2B (Homo sapiens) (UniProt P41595); assay: Inhibition of 5HT2B receptor at 10 uM
Method in brief: (§2)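 Counterscreen panel of 60 receptors, enzymes and ion channels; inhibition of binding measured at 10 µM.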

[5] = biological target: 5-hydroxytryptamine receptor 5A (Homo sapiens) (UniProt P47898); assay: Inhibition of 5HT5A receptor at 10 uM; method in brief: as §2
[6] = biological target: 5-hydroxytryptamine receptor 7 (Homo sapiens) (UniProt P34969); assay: Inhibition of 5HT7 receptor at 10 uM; method in brief: as §2
[7] = Half life in Beagle dog; type: ADME, organism-based, Canis lupus familiaris; settings: in vivo
[8] = Inhibition of potassium channel at 10 uM; method in brief: as §2
[9] = biological target: T2, 5-hydroxytryptamine receptor 2C (Homo sapiens) (UniProt P28335); assay: Inhibition of 5HT2C receptor at 10 uM; method in brief: as §2
T2 sequence (whole entry): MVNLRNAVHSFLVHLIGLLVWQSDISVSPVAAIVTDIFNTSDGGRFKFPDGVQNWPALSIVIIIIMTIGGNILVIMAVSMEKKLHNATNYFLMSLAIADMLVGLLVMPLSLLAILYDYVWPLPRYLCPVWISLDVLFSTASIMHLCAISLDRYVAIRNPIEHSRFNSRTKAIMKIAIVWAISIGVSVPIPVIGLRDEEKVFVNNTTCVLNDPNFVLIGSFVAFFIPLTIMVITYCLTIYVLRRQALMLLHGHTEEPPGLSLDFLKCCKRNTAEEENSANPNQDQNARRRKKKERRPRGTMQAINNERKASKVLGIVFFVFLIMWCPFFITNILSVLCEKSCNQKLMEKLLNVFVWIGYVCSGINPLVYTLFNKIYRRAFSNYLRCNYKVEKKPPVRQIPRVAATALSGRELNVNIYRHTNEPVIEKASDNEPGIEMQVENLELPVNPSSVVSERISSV

Rattus norvegicus [10] = assay: Increase in lean body mass in Sprague-Dawley DIO rat at 10 mg/kg/day, po after 28 days; type: functional, organism-based; method in brief: as §1
[11] = biological target: Sodium-dependent noradrenaline transporter (Homo sapiens) (UniProt P23975); assay: Inhibition of norepinephrine transporter at 10 uM; method in brief: as §2
[12] = biological target: Sodium-dependent dopamine transporter (Homo sapiens) (UniProt Q01959); assay: Inhibition of dopamine transporter at 10 uM; method in brief: as §2
[13] = Half life in iv dosed rat; type: ADME, organism-based; settings: in vivo
Rattus norvegicus [14] = species on record: Rattus norvegicus; assay: Antagonism of galanin-induced food intake in rat; type: functional, organism-based
Rattus norvegicus [15] = assay: Reduction in food intake in Sprague-Dawley DIO rat at 10 mg/kg/day, po after 28 days relative to control; type: functional, organism-based; method in brief: as §1
[16] = Inhibition of calcium channel at 10 uM; method in brief: as §2
[17] = biological target: T3, Neuropeptide Y receptor type 1 (Homo sapiens, UniProt P25929); assay: Binding affinity to human NPY Y1 receptor
T3 sequence (P25929 whole entry): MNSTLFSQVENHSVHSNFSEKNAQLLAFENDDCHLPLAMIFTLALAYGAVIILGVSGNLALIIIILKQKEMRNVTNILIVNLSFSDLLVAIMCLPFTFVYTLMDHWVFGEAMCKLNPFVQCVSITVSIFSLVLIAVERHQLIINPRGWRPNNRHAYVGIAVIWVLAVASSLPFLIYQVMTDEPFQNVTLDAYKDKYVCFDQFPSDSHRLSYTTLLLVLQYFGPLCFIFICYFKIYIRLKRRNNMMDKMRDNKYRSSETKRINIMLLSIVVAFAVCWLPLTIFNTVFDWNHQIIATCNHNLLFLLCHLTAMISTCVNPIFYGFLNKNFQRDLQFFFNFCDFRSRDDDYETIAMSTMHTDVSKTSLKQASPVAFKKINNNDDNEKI

[18] = Ratio of drug level in brain to plasma in po dosed rat; type: ADME, organism-based; settings: read-out: BPR
GABA transporter = assay: Inhibition of GABA transporter at 10 uM
[19] = biological target: Neuropeptide Y receptor type 4 (Homo sapiens, UniProt P50391); assay: Binding affinity to human NPY Y4 receptor
[20] = biological target: 5-hydroxytryptamine receptor 6 (Homo sapiens) (UniProt P50406); assay: Inhibition of 5HT6 receptor at 10 uM; method in brief: as §2
Rattus norvegicus [21] = assay: Decrease in adipose mass in po dosed Sprague-Dawley DIO rat after 28 days; type: functional, organism-based; method in brief: as §1
[22] = biological target: Sodium-dependent serotonin transporter (Homo sapiens) (UniProt P31645); assay: Inhibition of serotonin transporter at 10 uM; method in brief: as §2
[23] = biological target: T4, Neuropeptide Y receptor type 2 (Homo sapiens, UniProt P49146); assay: Binding affinity to human NPY Y2 receptor
T4 sequence (P49146 whole entry): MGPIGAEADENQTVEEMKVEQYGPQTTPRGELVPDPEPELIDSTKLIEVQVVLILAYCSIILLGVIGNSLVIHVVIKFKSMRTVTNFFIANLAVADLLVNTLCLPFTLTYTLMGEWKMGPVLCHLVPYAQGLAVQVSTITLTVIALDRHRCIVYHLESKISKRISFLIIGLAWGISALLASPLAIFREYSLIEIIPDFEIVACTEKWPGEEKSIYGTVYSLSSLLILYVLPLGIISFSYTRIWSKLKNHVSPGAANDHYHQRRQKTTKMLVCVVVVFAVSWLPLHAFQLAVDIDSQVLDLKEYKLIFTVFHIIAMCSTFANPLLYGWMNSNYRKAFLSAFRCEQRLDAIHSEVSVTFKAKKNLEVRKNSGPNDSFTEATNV

Chain of 5-hydroxytryptamine receptor 5A (Homo sapiens) (P47898 whole entry): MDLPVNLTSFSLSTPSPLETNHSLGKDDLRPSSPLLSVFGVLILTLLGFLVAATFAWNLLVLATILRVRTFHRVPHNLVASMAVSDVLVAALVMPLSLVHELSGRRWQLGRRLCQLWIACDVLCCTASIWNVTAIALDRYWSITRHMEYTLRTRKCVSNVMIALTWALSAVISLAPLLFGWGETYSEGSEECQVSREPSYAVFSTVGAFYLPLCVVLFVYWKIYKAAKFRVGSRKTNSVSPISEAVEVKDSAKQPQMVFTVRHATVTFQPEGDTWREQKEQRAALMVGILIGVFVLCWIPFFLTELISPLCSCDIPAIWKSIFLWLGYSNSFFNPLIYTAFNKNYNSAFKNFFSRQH
Chain of 5-hydroxytryptamine receptor 7 (Homo sapiens) (P34969 whole entry): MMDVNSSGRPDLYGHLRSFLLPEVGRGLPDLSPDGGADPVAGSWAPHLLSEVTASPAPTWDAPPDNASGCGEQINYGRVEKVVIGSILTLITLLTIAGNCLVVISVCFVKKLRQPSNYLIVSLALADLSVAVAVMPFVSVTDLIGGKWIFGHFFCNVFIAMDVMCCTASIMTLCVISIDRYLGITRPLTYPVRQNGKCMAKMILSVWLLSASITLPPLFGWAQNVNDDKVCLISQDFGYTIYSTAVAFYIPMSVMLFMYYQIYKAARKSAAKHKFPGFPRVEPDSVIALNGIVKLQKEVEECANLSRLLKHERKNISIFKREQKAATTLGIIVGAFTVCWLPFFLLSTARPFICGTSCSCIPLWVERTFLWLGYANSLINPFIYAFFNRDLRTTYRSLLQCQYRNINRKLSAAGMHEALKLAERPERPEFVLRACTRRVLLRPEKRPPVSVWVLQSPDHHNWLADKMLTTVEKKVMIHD
Chain of Sodium-dependent serotonin transporter (Homo sapiens) (P31645 whole entry, looked up): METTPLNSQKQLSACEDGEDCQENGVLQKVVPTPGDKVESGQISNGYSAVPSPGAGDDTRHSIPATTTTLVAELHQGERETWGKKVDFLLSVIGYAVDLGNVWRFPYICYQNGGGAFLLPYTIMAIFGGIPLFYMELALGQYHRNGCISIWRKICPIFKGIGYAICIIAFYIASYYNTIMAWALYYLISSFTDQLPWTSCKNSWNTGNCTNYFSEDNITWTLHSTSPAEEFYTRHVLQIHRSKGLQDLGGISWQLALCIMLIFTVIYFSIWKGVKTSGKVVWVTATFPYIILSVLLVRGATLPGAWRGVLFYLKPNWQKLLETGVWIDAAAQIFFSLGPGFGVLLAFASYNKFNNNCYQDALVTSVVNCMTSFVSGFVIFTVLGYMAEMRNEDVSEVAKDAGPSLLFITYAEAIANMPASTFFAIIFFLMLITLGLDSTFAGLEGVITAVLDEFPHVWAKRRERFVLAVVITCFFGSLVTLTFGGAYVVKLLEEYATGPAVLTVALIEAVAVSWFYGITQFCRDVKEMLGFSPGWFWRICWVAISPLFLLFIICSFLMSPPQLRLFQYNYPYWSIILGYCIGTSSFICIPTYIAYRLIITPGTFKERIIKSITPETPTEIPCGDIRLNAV
Chain of 5-hydroxytryptamine receptor 6 (Homo sapiens) (P50406 whole entry): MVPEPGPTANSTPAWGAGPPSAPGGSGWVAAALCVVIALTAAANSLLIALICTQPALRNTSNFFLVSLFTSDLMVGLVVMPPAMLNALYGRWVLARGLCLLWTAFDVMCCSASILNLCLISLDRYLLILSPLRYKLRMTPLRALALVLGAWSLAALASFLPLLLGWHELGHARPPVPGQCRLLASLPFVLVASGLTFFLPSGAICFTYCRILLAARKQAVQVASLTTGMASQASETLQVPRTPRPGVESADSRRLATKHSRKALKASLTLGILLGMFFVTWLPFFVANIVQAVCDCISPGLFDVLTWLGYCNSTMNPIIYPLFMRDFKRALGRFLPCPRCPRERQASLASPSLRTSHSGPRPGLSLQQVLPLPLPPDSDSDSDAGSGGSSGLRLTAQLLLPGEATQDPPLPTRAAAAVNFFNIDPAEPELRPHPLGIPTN
Chain of Sodium-dependent noradrenaline transporter (Homo sapiens) (P23975 whole entry): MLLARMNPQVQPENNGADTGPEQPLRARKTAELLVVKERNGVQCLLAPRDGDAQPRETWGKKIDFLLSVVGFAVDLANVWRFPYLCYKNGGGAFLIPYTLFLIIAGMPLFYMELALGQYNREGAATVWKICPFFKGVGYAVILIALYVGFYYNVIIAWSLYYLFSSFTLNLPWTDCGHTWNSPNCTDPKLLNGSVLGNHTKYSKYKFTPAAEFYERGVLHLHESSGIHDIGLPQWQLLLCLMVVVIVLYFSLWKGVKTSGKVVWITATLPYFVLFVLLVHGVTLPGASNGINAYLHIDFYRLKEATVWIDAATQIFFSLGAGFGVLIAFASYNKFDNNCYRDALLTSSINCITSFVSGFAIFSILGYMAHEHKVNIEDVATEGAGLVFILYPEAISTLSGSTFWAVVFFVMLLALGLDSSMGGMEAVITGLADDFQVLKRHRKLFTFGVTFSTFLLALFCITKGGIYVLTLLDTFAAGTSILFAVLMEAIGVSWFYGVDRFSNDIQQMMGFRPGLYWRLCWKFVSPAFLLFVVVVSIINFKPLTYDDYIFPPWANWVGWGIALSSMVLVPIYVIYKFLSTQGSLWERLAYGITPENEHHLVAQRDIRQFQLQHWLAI
Chain of 5-hydroxytryptamine receptor 2B (Homo sapiens) (P41595 whole entry): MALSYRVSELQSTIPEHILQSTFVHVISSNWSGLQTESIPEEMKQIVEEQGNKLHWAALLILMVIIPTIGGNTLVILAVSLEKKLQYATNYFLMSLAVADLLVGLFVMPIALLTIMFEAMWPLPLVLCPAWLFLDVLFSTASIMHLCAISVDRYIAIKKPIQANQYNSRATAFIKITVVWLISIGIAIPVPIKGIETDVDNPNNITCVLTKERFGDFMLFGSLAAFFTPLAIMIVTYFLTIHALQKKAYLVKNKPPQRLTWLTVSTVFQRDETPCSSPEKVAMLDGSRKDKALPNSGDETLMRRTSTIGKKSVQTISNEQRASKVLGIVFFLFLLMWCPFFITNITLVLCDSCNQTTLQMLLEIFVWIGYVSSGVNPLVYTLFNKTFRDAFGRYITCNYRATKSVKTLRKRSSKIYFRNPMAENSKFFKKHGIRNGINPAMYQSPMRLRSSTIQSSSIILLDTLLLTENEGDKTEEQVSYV
Chain of Neuropeptide Y receptor type 4 (P50391 whole entry): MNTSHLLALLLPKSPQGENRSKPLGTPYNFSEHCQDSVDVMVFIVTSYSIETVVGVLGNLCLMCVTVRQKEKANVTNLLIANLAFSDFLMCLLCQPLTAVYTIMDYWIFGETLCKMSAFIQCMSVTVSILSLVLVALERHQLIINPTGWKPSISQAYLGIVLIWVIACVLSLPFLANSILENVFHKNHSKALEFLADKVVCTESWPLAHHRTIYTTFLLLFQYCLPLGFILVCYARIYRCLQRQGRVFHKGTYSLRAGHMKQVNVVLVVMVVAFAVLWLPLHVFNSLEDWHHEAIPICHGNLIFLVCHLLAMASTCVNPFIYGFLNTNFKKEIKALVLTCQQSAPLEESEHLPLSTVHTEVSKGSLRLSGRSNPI
Chain of Sodium-dependent dopamine transporter (Homo sapiens) (Q01959 whole entry): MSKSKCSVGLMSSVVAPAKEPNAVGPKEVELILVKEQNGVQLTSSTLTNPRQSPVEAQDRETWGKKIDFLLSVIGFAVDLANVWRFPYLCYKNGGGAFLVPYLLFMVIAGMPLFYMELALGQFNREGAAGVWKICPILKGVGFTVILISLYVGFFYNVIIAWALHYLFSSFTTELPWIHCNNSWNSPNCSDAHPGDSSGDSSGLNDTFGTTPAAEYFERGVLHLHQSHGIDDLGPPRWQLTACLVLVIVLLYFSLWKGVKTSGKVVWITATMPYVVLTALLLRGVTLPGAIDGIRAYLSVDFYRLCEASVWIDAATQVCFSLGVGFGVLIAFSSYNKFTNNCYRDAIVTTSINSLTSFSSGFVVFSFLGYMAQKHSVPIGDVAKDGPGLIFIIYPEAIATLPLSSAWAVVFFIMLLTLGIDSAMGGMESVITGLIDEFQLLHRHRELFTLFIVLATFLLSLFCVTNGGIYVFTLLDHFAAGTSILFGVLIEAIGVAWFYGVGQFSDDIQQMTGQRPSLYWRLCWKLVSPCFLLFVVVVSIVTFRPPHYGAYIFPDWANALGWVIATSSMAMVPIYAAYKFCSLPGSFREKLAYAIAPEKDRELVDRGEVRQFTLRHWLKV

With CC(=O)N1CCC(N(C)C(=O)N[C@H]2CC[C@H](c3cc(F)cc(F)c3)CC2)CC1 the Kb [1] was 0.0027 µM, the concentration at 672 h [2] was 13 µM and the bioavailability [3] was 94%. The inhibition [4] was less than 10%, the inhibition [5] was less than 10% and the inhibition [6] was less than 10%. The half-life [7] was 24 h, the inhibition [8] was less than 25% and the inhibition [9] was less than 10%. For the same molecule, the Activity (Rattus norvegicus [10]) was “Active”, the inhibition [11] was less than 10% and the inhibition [12] was less than 10%. For the same molecule, the half-life [13] was 1.4 h, the Activity (Rattus norvegicus [14]) was “inactive” and the Activity (Rattus norvegicus [15]) was “Dose-dependent effect”. For the same molecule, the inhibition [16] was less than 25%, the Ki [17] was greater than 10 µM and the Kp [18] was 0.3. For the same molecule, the inhibition (GABA transporter) was less than 10%, the Ki [19] was greater than 10 µM and the inhibition [20] was less than 10%. The Activity (Rattus norvegicus [21]) was “Dose-dependent effect”, the inhibition [22] was less than 10% and the Ki [23] was greater than 10 µM.
